Bioassay records deposited in PubChem by several laboratories.
BAP1 block – blocks human BAP1 ubiquitin-AMC hydrolysis | Q92560 | recombinant BAP1, Ub-AMC hydrolysis fluorescence kinetic; hits give low values | calls only at 20 µM | 72,000 compounds, 0.48% hits;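 active means activity remaining at or below 50% of control, provided the compound also passes the data quality filters; inactive means the rest, including low values that fail the filters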
JNK3 blocker – inhibitors of human JNK3 kinase | 60,000 compounds, 0.61% hits | inhibition, % at 8 µM | purified JNK3 kinase activity, HTS; in the data active means inhibition above about 17%
HER2 expr 66K – lowers expression of human Her2 kinase. SKBR-3 HER2 protein level, AlphaScreen, 18-24 h; hits give low values. HER2 level % of control, % at 10 µM. 65,000 compounds, 0.69% hits. AID 645;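 active means HER2 level under 5% of the carrier-only control; inconclusive means no clear call, values can overlap the other calls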;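 further: lower value means stronger loss of Her2 protein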
M1 antag – antagonists of rat M1 muscarinic receptor | 64,000 compounds, 3.4% hits | AID 628 | CHO-M1 cells, Fluo-4 calcium, ACh EC80 antagonist mode; hits give low values | B-score at 10 µM;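 active means calcium fluorescence response, raw or row-and-column corrected B-score, differing from the plate sample mean either way at a set confidence level, mostly lower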
Target sequence (P08482 whole entry, looked up): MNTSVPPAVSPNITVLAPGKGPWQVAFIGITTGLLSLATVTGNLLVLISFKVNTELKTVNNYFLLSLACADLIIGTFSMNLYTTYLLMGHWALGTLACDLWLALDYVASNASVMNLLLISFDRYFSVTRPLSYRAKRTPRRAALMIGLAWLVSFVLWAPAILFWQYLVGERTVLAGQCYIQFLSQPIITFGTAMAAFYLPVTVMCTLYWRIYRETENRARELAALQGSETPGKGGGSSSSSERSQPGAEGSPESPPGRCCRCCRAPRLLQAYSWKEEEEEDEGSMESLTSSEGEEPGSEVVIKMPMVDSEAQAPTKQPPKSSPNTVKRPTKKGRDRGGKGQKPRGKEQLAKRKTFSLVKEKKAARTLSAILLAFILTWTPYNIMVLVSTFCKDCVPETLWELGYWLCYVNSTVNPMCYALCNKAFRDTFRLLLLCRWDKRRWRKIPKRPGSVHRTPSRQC
M1 ag – M1 muscarinic receptor agonism | AID 626 | CHO-M1 cells, Fluo-4 calcium fluorescence, agonist mode; hits give high values | B-score at 10 µM | 64,000 compounds, 3% hits;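 active means fluorescence rise, raw or as B-score row- and column-corrected plate score, outside the 99.7% band of its plate's samples, either direction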
HEK293 NFkB inh – lowers PMA/ionomycin-induced NF-kB signal in HEK293 cells; HEK-293 NF-kB luciferase reporter, luminescence; inhibition, % at 3 µM; 62,000 compounds, 0.21% hits;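 active means inhibition above the mean of all tested compounds plus 3 SD, cut at about 40% in these data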
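System – HEK-293 cells with stable firefly luciferase reporter driven by four HIV NF-kB elements · Doses – one dose, 3 µM · Schedule – 1 h compound pre-incubation, 16 h PMA/ionomycin at 37 °C · Technique – luminescence from luciferase substrate reagent · Measure – percent inhibition normalized per plate to DMSO and reference-inhibitor controls · Replicates – tested once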
M1 ag confirm – rat M1 muscarinic agonism, confirmation; shares compounds with M1 ag; fluorescence change (max-min) at 10 µM; CHO-M1 cells, Fluo-4 calcium fluorescence, agonist mode; actives lie on both sides; 1,700 compounds, 19% hits;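 active means fluorescence change differs from the solvent-only DMSO control mean at a set confidence level in both duplicate runs; inconclusive means differs from solvent-only control mean in just one of two runs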;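 further: an EC20 dose of acetylcholine follows compound addition during the same imaging run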
M4 ag counter – activates rat M4 receptor in counter-screen for M1 agonists | CHO M4/Gqi5 cells, Fluo-4 calcium fluorescence, agonist mode; actives lie on both sides | 1,700 compounds, 9% hits | shares compounds with M1 ag | fluorescence change (max-min) at 10 µM;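 active means fluorescence change differing from the plate's solvent-only control wells at 99.7% confidence in both duplicates, whether higher or lower; inconclusive means differs from solvent controls in only one of two duplicates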
Each line names hits and unclear results; the compound was inactive in the other large screens (follow-up assays come after a bar, where shown). In the library only some 6.6% were active in any assay of this set; here they are far more common.

CCCCCn1c(=O)[nH]c2cc(C(=O)NCCN(CC)CC)ccc2c1=O	M1 ag -2.06 (no result: BAP1 block, JNK3 blocker) | M1 ag confirm -35.6 | M4 ag counter inactive
COc1ccccc1NC(=O)Cc1nn(C)c(=O)c2ccccc12	M1 ag 2.67 | M1 ag confirm inactive | M4 ag counter inconclusive
OCCCc1nc2n(n1)C(c1ccccc1Cl)C=C(c1cccs1)N2 (configuration not stated)	M1 ag 33.5 | M1 ag confirm 206 | M4 ag counter 197
O=C(C1CCCN(S(=O)(=O)c2cccc3cccnc23)C1)N1CCc2ccccc21 (configuration not stated)	M1 ag 3.13 (no result: HER2 expr 66K) | M1 ag confirm inconclusive | M4 ag counter inactive
Cc1ccc(N2CCN(S(=O)(=O)c3ccccc3)CC2)cc1	none (no result: JNK3 blocker, HER2 expr 66K, M1 antag, M1 ag, HEK293 NFkB inh)
Nc1nc(SCCCC(=O)NCCO)nc2sc3c(c12)CCCC3	none (no result: JNK3 blocker, HER2 expr 66K, M1 antag, M1 ag, HEK293 NFkB inh)
Cc1noc(C(=O)Nc2sc3c(c2C#N)CCC3)c1Cl	M1 ag -3.6 | M1 ag confirm inactive | M4 ag counter inactive
CCOC(=O)C1CCCN(CCC(=O)Nc2ccc(F)c(F)c2)C1 (configuration not stated)	M1 ag 5.77 | M1 ag confirm inactive | M4 ag counter inactive
CCOC(=O)C1CCCN(CC(=O)NC2=Nc3ccccc3N=C(C)C2c2ccccc2)C1 (configuration not stated)	M1 ag 7.35 | M1 ag confirm -31.4 | M4 ag counter inactive
CCOC(=O)C1CCN(C(=O)Nc2ccc3c(c2)nc(C)n3C)CC1	none
COC(=O)C1=C(C)N(C)C(=O)NC1c1cc(Br)c(O)c(OC)c1 (configuration not stated)	none (no result: JNK3 blocker, HER2 expr 66K, M1 antag, M1 ag, HEK293 NFkB inh)
Cc1ccc(-n2nc3c(c2NC(=O)c2ccc(Cl)c([N+](=O)[O-])c2)CSC3)c(C)c1	none (no result: JNK3 blocker, HER2 expr 66K, M1 antag, M1 ag, HEK293 NFkB inh)
Cc1ccc(N2C(=O)c3cccc4c(N(C)C)ccc(c34)C2=O)cc1	none (no result: JNK3 blocker, HER2 expr 66K, M1 antag, M1 ag, HEK293 NFkB inh)
COCCn1c(=NC(=O)c2ccc3c(c2)OCO3)c(C#N)cc2c(=O)n3cccc(C)c3nc21	none
COc1ccc(OC)c(NC(=O)c2ccc(C(C)(C)C)cc2)c1	none (no result: JNK3 blocker, HER2 expr 66K, M1 antag, M1 ag, HEK293 NFkB inh)
CCc1cc(C(=O)Cc2ccc(F)cc2)c(O)cc1O	none
CCCCCn1c(=N)n(CC(O)COc2ccccc2OC)c2ccccc21 (configuration not stated)	M1 ag 3.08 | M1 ag confirm inactive | M4 ag counter inactive
O=C(OCC(=O)N1CCN(C(=O)c2ccco2)CC1)c1cn(-c2ccccc2)nc1-c1ccccc1	M1 ag 4.54 | M1 ag confirm inconclusive | M4 ag counter inactive
CC(C)Oc1cccc(-c2cc(C(=O)N3CCN(S(C)(=O)=O)CC3)c3ccccc3n2)c1	M1 ag 3.65 | M1 ag confirm inconclusive | M4 ag counter inactive
COCCn1c(=S)[nH]c2ccc(N(C)C)cc2c1=O	M1 ag 6.26 | M1 ag confirm inactive | M4 ag counter inactive
CCC(C)(C)C1CCc2c(sc(NC(=O)c3cc(Cl)ccc3OC)c2C(N)=O)C1 (configuration not stated)	none (no result: JNK3 blocker, HER2 expr 66K, M1 antag, M1 ag, HEK293 NFkB inh)
Cc1ccc(S(=O)(=O)N2CCN(C(=O)CN3CCOCC3)C2)cc1	none
O=C(CCn1c(=O)oc2ccccc21)NCCN1CCc2ccccc2C1	M1 ag 3.32 | M1 ag confirm inactive | M4 ag counter inactive
Cn1c(CSCc2ccc(F)cc2)nnc1SCC(=O)Nc1nccs1	none
O=C(Nc1ccc2nc(-c3ccco3)c(-c3ccco3)nc2c1)N1CCCCCC1	M1 antag -4.58, M1 ag 29.9 (not shown: BAP1 block) | M1 ag confirm 362 | M4 ag counter inconclusive
CN(C)/C=c1\sc2c(C#N)cc(C(=O)c3ccc(Br)cc3)n2c1=O	M1 ag 75.2 (no result: JNK3 blocker) | M1 ag confirm 278 | M4 ag counter 714
COc1cccc(NC(=O)C2CCCN(S(=O)(=O)c3cccc4cccnc34)C2)c1 (configuration not stated)	M1 ag 3.11 | M1 ag confirm inconclusive | M4 ag counter inactive
Cc1ccc(-c2cc(C(=O)N3CCN(c4ncccn4)CC3)c3ccccc3n2)cc1	M1 ag 8.8 | M1 ag confirm inactive | M4 ag counter -111
CCn1c2ccccc2c2cc(N)ccc21	none
O=C(C1CCN(S(=O)(=O)c2cccc3cccnc23)CC1)N1CCn2c1nc1ccccc12	M1 antag 6.61, M1 ag 22.3 | M1 ag confirm inactive | M4 ag counter inactive
O=S(=O)(NCc1ccccc1)c1ccc2c(c1)OCCO2	M1 ag 7.43 | M1 ag confirm inactive | M4 ag counter inactive
Cc1nnc(C)n1N1C(=O)c2cccc3cccc(c23)C1=O	none (not shown: BAP1 block)
COc1ccc(C2C(C(=O)OCCc3ccccc3)=C(C)NC3=C2C(=O)CCC3)c(OC)c1 (configuration not stated)	none (no result: JNK3 blocker, HER2 expr 66K, M1 antag, M1 ag, HEK293 NFkB inh)
CCOc1ccc(C2C(C#N)=C(N)SC(N)=C2C#N)c(OCC)c1	none
Cc1ccc(NC(=O)Cc2nn(C)c(=O)c3ccccc23)cc1F	M1 ag 5.47 (no result: JNK3 blocker) | M1 ag confirm inactive | M4 ag counter inconclusive
COc1cc(C2C(C#N)=C(N)Oc3cc(N(C)C)ccc32)cc2c1OCO2 (configuration not stated)	M1 ag 44.8, HEK293 NFkB inh 63.0 | M1 ag confirm 206 | M4 ag counter 203
CC(C)c1nc(SCC(=O)Nc2ccc3c(c2)OCCO3)c2c(=O)n(C)c(=O)n(C)c2n1	none
O=C(c1ccco1)N1CCN(c2ncccn2)CC1	none
O=c1c2ccccc2nc2c3c4c(sc3ncn12)CCCC4	none (no result: JNK3 blocker, HER2 expr 66K, M1 antag, M1 ag, HEK293 NFkB inh)
CCOC(=O)C1CCCN(c2nc(C)nc3c2oc2ccccc23)C1 (configuration not stated)	M1 ag 1.81 (no result: BAP1 block, JNK3 blocker) | M1 ag confirm inactive | M4 ag counter inactive
CN(c1ccc(C(=O)NCc2ccco2)cc1)S(C)(=O)=O	none (no result: JNK3 blocker)
COCCN1CN=C(Nc2nc3ccccc3s2)NC1	none
C=CCn1c2ccccc2c2nnc(SCc3ccc4nonc4c3)nc21	M1 ag 2.27 (not shown: BAP1 block) | M1 ag confirm inactive | M4 ag counter inactive
O=C(O)C1CCN(S(=O)(=O)c2ccc(Br)cc2)CC1	none (no result: JNK3 blocker, HER2 expr 66K, M1 antag, M1 ag, HEK293 NFkB inh)
COc1ccc2oc(-c3ccccc3)c(C(=O)N3CCOCC3)c2c1	M1 ag 3.99 | M1 ag confirm inactive | M4 ag counter inactive
O=C(C1CCCN(S(=O)(=O)c2cccc3cccnc23)C1)N1CCN(c2ccc(F)cc2)CC1 (configuration not stated)	M1 ag 2.71 | M1 ag confirm inconclusive | M4 ag counter inconclusive
Cc1ccc(-n2ncc3c(=O)n(CC#N)cnc32)cc1C	none
